# Hep lipid drop = modulators of hepatic lipid droplet formation; AML12 mouse hepatocytes, oleate lipid droplets, BODIPY imaging; 0.4% of 240,000 active; inhibition, % at 6.5 µM;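 active means lipid droplet intensity inhibited by at least 50%, with more than 500 cells counted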
#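 Material – mouse AML12 hepatocyte cell line, fixed after treatment · Compound dosing – one dose, 6.5 µM compound · Times – compound with oleate, overnight · Measured by – Image-based BODIPY and DAPI two-channel analysis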
# TbHK1 inh = T. brucei hexokinase 1 inhibition. recombinant TbHK1, G6PDH-coupled NADH A340. inhibition, % at 10 µM. 0.11% of 220,000 active. AID 1430;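 active means inhibition of 50% or more in the single-dose primary screen; inactive means inhibition below 50%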
# zVAD death inh = blocks zVAD induced death of L929 cells | 0.38% of 220,000 active | viability rescue, % at 10 µM | L929 zVAD necroptosis rescue, ATP luminescence, 24 h; with zVAD 60 µM;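 active means activation, scaled between plate controls, above about 75%, limit read from the data; inactive means activation under that limit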;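 further: 0% = zVAD with DMSO and 100% = DMSO alone without zVAD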
# RBBP9 inh = inhibitors of human serine hydrolase RBBP9 | O75884 | recombinant RBBP9, FP-Rh probe fluorescence polarization | inhibition, % at 7.94 µM | 0.2% of 220,000 active | AID 1515;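 active means inhibition above the campaign mean of all tested compounds plus 3 SD, cut at about 14% in these data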;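 further: plate controls were DMSO wells with RBBP9 for no effect and wells lacking RBBP9 protein for full effect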
# Target sequence (O75884 whole entry, looked up): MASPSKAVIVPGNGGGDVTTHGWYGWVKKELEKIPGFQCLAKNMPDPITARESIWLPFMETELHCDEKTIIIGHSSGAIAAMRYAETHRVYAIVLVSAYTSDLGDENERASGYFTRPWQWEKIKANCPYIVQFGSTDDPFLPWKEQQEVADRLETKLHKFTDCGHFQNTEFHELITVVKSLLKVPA
#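 Material: RBBP9 protein. Amount: RBBP9 at 2.5 µM in dispensed solution, before mixing. Schedule: 30 min then 45 min, 25 °C. Medium: Tris buffer pH 8.0, NaCl, Pluronic. Measured by: fluorescence polarization. Measure: percent inhibition from mP, scaled between DMSO and no-protein wells. Replication: one well per compound.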
# TNF necrop inh = inhibitors of TNF-alpha induced necroptosis in Jurkat FADD-/- cells | 0.068% of 220,000 active | Jurkat FADD-/- TNF necroptosis rescue, ATP luminescence, 24 h; 0 = TNF only, 100 = no-TNF cells | activation (protection from cell death), % at 10 µM;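 active means activation, meaning protection from cell death, of at least 50% relative to plate controls; inactive means activation below 50%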;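 further: necroptosis triggered by 40 ng/mL TNF-alpha added together with compound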
# PfM18AAP inh = blocks P. falciparum M18 aspartyl aminopeptidase. recombinant PfM18AAP, H-Glu-NHMec fluorogenic cleavage. inhibition, % at 7.35 µM. 1.2% of 290,000 active. AID 1822;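 active means inhibition above the campaign mean inhibition over all tested compounds plus 3 SD, cut at about 28% in these data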;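 further: 0% = plate median of test compound wells and 100% = 2 mM ZnCl2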
# Numbers without * were called inactive; · = no result given. An excerpt weighted towards active compounds, which were near 2% of everything screened.
SMILES,Hep lipid drop,TbHK1 inh,zVAD death inh,RBBP9 inh,TNF necrop inh,PfM18AAP inh
COc1c(C)cc(S(=O)(=O)NCc2ccco2)c(C)c1C,-2,·,·,·,·,1
O=C(Nc1nccs1)c1ccc(Cl)s1,·,-33,96*,2,25,-2
Cc1ccc(C2=NN=C(NC(=O)CSc3nncn3C)SC2)cc1,0,-20,-1,7,0,54*
COc1cc(/C=C2/SC(=S)N(c3c(C)n(C)n(-c4ccccc4)c3=O)C2=O)ccc1O,-1,-17,-1,-67,0,33*
Cc1ccc(-c2nc(CS(=O)(=O)CC(=O)Nc3cc(F)ccc3F)c(C)o2)cc1,6,·,·,·,·,-5
CCNc1nc(SCC(N)=O)nc2sc3c(c12)CCN(C)C3,8,·,·,·,·,29*
Cc1cc(NC(=O)CSc2ccc3nnc(-c4cccs4)n3n2)no1,·,-3,0,-9,-2,4
O=C(NCSc1ccnc(SCNC(=O)c2ccccc2)n1)c1ccccc1,-12,1,1,-6,-4,38*
CCOC(=O)c1cc(S(=O)(=O)N2CCN(C3CCCCC3)CC2)cn1C,-11,·,·,·,·,1
O=C(CCl)N1c2ccccc2SCC1c1ccccc1 (stereo unspecified),-4,·,·,·,·,-9
COc1ccc(O)c(/C=N/Nc2nc3ccccc3[nH]2)c1,4,-34,22,4,20,22
CCOC(=O)C(NC(=O)c1cccc(Cl)c1)(OCc1ccc(F)cc1)C(F)(F)F (stereo unspecified),64*,2,1,-2,3,5
CSc1nc(O)c(Nc2cccc(Cl)c2)c(=O)[nH]1,1,-9,0,-6,1,31*
Cc1ccc(C)c(NC(=O)CCc2c(C)nn(-c3ccc(N4CCCCC4)nn3)c2C)c1,16,·,·,·,·,-3
COc1cccc(N2C(=O)CC(Nc3ccc(N4CCOCC4)cc3)C2=O)c1 (stereo unspecified),·,3,0,-4,-2,29*
Cc1cc(Br)ccc1N=C1NC(=O)CS1,2,·,·,·,·,30*
Oc1ccc(C2=CSC3=NCCN23)cc1O,·,·,·,·,·,55*
Cc1cc(O)c(CN(C)C)c2c1C(=O)/C(=C/c1ccco1)O2,7,·,·,·,·,31*
O=C1CC(=O)c2c1cccc2[N+](=O)[O-],-1,4,0,14,-9,34*
Cc1occc1C(=O)NNC(=O)Nc1ccc(F)cc1F,4,2,1,-5,2,30*
O=C(NN=C1CCCCCCCCCCC1)c1cccc(S(=O)(=O)N2CCOCC2)c1,-2,-5,0,-3,1,-6
O=C(Nc1ccccc1)N1CCN(S(=O)(=O)c2ccccc2)CC1,-1,-6,1,-4,3,-13
CCOC(=O)C1=C(c2ccccc2)N2CCN=C2S1,·,-19,1,0,21,32*
O=C1NC(=O)/C(=C/c2cccc3ccccc23)S1,0,·,·,·,·,-1
CC(=O)Nc1ccc(-n2c(C)ccc2-c2ccccc2)cc1,10,·,·,·,·,-9
COc1cc(C2C(C(=O)c3ccc(C)o3)=C(O)C(=O)N2c2cc(C)on2)ccc1O (stereo unspecified),·,2,0,-6,-1,28*
O=C(CN(C(=O)CCC(=O)Nc1nccs1)c1cccc(C(F)(F)F)c1)NCC1CCCO1 (stereo unspecified),-16,·,·,·,·,9
O=C(NNC(=S)Nc1ccccc1C(F)(F)F)C1CC1,-10,5,0,-4,-3,-3
O=C(CCC(=O)OCC(=O)c1cccc([N+](=O)[O-])c1)NC1CCCCC1,16,-3,0,-4,1,-5
Cc1cc(C)c2c(N)c(C(=O)NN3CC(=O)N(c4cccc(Cl)c4)CC3=O)sc2n1,-1,-9,0,-8,7,1
